# Screens: PubChem BioAssay, The Scripps Research Institute Molecular Screening Center
# S1P1 ag pot – S1P1 (human) agonism or agonism potentiation. 56,000 compounds, 0.57% hits. activation, % at 9.5 µM. P21453. S1P1 CRE-bla cells, forskolin, beta-lactamase FRET, potentiator mode; S1P1 agonist co-added at EC20, 2 nM; 100% = saturating reference agonist, 0% = basal;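 active = activation above a cutoff set at the mean activation of all tested compounds plus 3 SD, cut at about 54% in these data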;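 also: forskolin at 4 µM as EC80 and the EC20 agonist is SEW2871; 100% = SEW2871 at its EC100 plus forskolin at EC80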
# S1P3 ag – S1P3 (human) receptor agonism. Q99500. S1P3 NFAT-BLA reporter cells, FRET ratio; relative to 1 µM S1P, basal subtracted. activation, % at 4.5 µM. 60,000 compounds, 0.1% hits. AID 373;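 active = activation above the screen-wide mean plus 3 SD, cut at about 4.5% in these data, passing the limit was not always enough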
#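 material = human S1P3 NFAT-BLA reporter CHO cells | schedule = 4 h compound at 37 °C, 2 h substrate at RT | measured by = fluorescent BLA substrate, ex 405 nm, em 460/535 nm ratio | controls = 1 µM S1P reference | replication = primary once, confirmation triplicate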
# 5HT1a antag – antagonists of human 5-HT1a serotonin receptor | CHO 5-HT1a Ga15 NFAT-bla reporter, antagonist mode | inhibition, % at 10 µM | 62,000 compounds, 0.68% hits | AID 612;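 active = inhibition above the mean of all tested compounds plus 3 SD, cut at about 43% in these data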;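 also: receptor stimulated by 5-CT agonist at 100 nM near EC80; beta-lactamase reporter measured by ratiometric fluorescence of a cleavable substrate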
# Target sequence (P08908 whole entry, looked up): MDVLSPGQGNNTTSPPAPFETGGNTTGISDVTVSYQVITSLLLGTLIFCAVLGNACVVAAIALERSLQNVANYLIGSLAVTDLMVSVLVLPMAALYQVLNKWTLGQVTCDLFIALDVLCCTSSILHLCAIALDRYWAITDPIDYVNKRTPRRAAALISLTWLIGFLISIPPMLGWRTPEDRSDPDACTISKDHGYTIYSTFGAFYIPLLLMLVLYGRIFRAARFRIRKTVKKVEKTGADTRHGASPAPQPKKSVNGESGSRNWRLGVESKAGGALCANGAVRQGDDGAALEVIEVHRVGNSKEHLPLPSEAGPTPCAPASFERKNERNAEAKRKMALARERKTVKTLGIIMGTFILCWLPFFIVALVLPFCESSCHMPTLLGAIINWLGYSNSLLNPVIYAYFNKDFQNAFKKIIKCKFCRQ
# HTR1E agonist – activates the human 5-HT1E serotonin receptor; P28566; CHO 5-HT1E Ga15 NFAT-bla reporter, FRET; 0% DMSO wells, 100% control agonist wells; activation, % at 6 µM; 65,000 compounds, 0.69% hits; AID 574;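 active = activation above a set limit, the screen-wide mean activation plus 3 SD, cut at about 8.5% in these data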;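 also: 100% = positive control agonist at 1 µM giving full maximal response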
# HTR1E antagonist – blocks the human 5-HT1E serotonin receptor | 65,000 compounds, 0.99% hits | AID 571 | CHO 5-HT1E Ga15 NFAT-bla reporter, FRET, antagonist | P28566 | inhibition, % at 6 µM;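 active = inhibition above a set limit, the mean inhibition across every tested compound plus 3 SD, cut at about 29% in these data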;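 also: signal is the 460 over 535 nm emission ratio of beta-lactamase substrate; 0% = agonist plus DMSO wells and 100% = wells without agonist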
# 5HT1a ag – agonists of human 5-HT1a serotonin receptor; AID 567; P08908; CHO 5-HT1a Ga15 NFAT-bla reporter, FRET ratio; 0% basal, 100% maximal reference agonist; 65,000 compounds, 0.56% hits; activation, % at 10 µM;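 active = activation above the screen-wide mean activation plus 3 SD, cut at about 19% in these data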;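 also: 0% = DMSO wells and 100% = 5-CT at EC100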
# Active calls of the source: *; · = no result shown. This is a sample that favours compounds with a hit; in the whole collection about 3% have one here.
SMILES,S1P1 ag pot,S1P3 ag,5HT1a antag,HTR1E agonist,HTR1E antagonist,5HT1a ag
O=C(NC(=O)N1CCN(c2ccccc2F)CC1)c1ccccc1,5,0,5,18*,11,17
COc1cc(C(=O)N2CCN(c3cccc(C)c3C)CC2)cc(OC)c1OC,2,-2,21,0,50*,-2
CCOC(=O)COc1cccc2c(=O)n(CC(=O)N3CCc4ccccc43)ccc12,-4,-1,6,1,16,-1
CCOC(=O)C(C(C)=O)c1c(Br)c(O)c(O)c2c(C(=O)c3ccc(C)cc3)coc12 (configuration not stated),48,-1,45*,0,17,-2
Cc1c(C(=O)OCCOC(C)C)[nH]c2c1C(=O)CC(c1ccco1)C2 (configuration not stated),-12,-2,63*,-1,81*,-3
COc1ccccc1OCC(O)Cn1c(=N)n(CCN2CCCCC2)c2ccccc21 (configuration not stated),·,·,71*,-1,6,0
CN1CCN(C2=C(Cl)C(=O)N(Cc3ccccc3)C2=O)CC1,16,-2,3,17*,5,0
O=C(O)CN1C(=O)Nc2ccc(Br)cc2C1c1ccccc1 (configuration not stated),·,·,-3,-3,32*,-3
CC(=O)CC1OC(=O)C(Br)=C1NCc1ccccc1 (configuration not stated),-40,-1,69*,0,13,-1
Clc1ccc2[nH]c3c(NCCCN4CCOCC4)ncnc3c2c1,-46,-2,·,-1,23,3
O=C(NCCCN1CCN(c2ccc(F)cc2)CC1)c1cccc(N2CCCC2=O)c1,12,-1,71*,0,13,-2
CC(C)Nc1nc(-c2ccccc2)nc(-n2ccnc2)n1,2,-1,36,8,30*,-2
COc1cccc(OC)c1OCC(O)CN1CCN(c2ccccc2)CC1 (configuration not stated),-18,0,45*,2,-1,-2
Cc1ccc(C(C)NC(=O)c2ccco2)cc1C (configuration not stated),-8,0,7,-1,10,0
c1ccc2nc3c(nc2c1)c1ccccc1n3CCN1CCOCC1,-40,0,-6,-1,-4,1
COC(=O)c1ccc(Oc2cc(C)nc(-n3nc(C)cc3C)n2)cc1,-15,0,65*,-1,90*,-3
O=C1CCCN1CCCNc1ncnc2c1[nH]c1ccc(Cl)cc12,-31,0,-4,0,35*,0
Cc1ccccc1-c1nc(CN2CCC(C(=O)NCCCN3CCOCC3)CC2)c(C)o1,-1,0,0,0,5,2
O=C(CN1CCN(c2ccccn2)CC1)Nc1ccc2ccccc2c1,6,0,5,0,-6,0
COc1ccc(N2CCN(CC(O)c3c[nH]c4ccc(OC)cc34)CC2C)cc1 (configuration not stated),-1,-1,19,0,3,23*
Cc1ccc(O)c(-c2cc(-c3ccccc3C)[nH]n2)c1,·,0,44*,2,-1,-1
Cc1cc(N2CCOCC2)nc(SCC(=O)c2ccccc2)n1,·,·,-6,0,2,2
Cc1ccc(CNc2cc(-c3nn4c(C)nnc4s3)ccc2C)s1,-61,-1,5,1,14,2
CCc1noc2c1/C(=N\O)CC(c1ccccc1)C2 (configuration not stated),10,-1,-3,-1,8,-3
Cc1nn(Cc2ccccc2Cl)c2sc(C(=O)NCCCn3ccnc3)cc12,-21,-1,0,0,9,-1
SMILES,S1P1 ag pot,S1P3 ag,5HT1a antag,HTR1E agonist,HTR1E antagonist,5HT1a ag
CC(=O)NCc1ccc(C(=O)CSc2nnc(-c3ccncc3)n2Cc2ccccc2)o1,-15,1,-2,12*,1,0
CCOC(=O)c1c(CN2CCN(C)CC2)oc2ccc(OC)cc12,-16,0,-12,0,-10,0
OCCN1CCN(CCCN2c3ccccc3Sc3ccc(Cl)cc32)CC1,-12,-3,·,0,0,-4
CCOc1ccccc1N(C(=O)CNC(=O)c1ccco1)C(C(=O)NC(C)(C)C)c1ccncc1 (configuration not stated),10,0,-5,1,-4,-3
Cc1ccc(S(=O)(=O)c2nc(-c3ccccc3)oc2NCc2cccnc2)cc1,-42,0,-1,48*,-2,-4
CCc1nnc(NC(=O)CCN2C(=O)c3ccccc3S2(=O)=O)s1,2,0,-1,0,-3,1
